In the library only some 2.2% were active in any assay of this set; here they are far more common.
TRAIL sens C8 – viability loss with TRAIL in NB7+C8 cells, primary screen, TRAIL sensitizer project, cell-based, ATPlite luminescence; hit rate 1% among 360,000; AID 624354, 2012; inhibition (viability loss, TRAIL sensitization), % at 10 µM;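 active means compounds causing at least 50% loss of cell viability in the single-dose screen, relative to plate controls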
FLuc act counter – FLuc activators, initial screening, artefact control for FLuc-dependent activation tests, biochemical, ATPlite luminescence; Luciferin 4-monooxygenase (Photinus pyralis), P08659; ATPlite luciferase biochemical, 10 min; 0 = ATP-free wells, 1 = DMSO control; activation factor at 10 µM; 200,000 tested, under 10 active; AID 1027, 2008;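 active means luciferase activation factor, scaled between plate controls, of at least 2 with compound at 10 µM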
Target sequence (P08659 whole entry, looked up): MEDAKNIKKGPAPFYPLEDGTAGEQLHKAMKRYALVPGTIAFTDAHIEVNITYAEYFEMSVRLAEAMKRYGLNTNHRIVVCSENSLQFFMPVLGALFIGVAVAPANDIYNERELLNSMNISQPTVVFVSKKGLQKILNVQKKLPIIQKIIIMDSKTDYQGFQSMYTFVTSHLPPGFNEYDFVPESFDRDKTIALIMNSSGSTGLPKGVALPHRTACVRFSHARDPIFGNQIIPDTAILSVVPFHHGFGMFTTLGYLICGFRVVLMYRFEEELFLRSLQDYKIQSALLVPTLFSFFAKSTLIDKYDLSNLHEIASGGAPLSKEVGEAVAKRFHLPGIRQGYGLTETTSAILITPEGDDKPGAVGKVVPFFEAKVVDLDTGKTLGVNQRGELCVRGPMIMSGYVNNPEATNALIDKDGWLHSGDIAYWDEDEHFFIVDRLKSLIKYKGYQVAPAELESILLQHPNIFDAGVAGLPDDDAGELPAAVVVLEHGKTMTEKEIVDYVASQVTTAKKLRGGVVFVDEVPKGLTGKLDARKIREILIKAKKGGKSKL
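Assay system: Luciferase/luciferin detection reagent, cell-free biochemical luciferase assay / Also added: ATP substrate / Schedule: 10 min at ambient temperature / Measured by: luminescence measurement of luciferase light output / Benchmarks: low control with PBS replacing ATP, high control enzyme plus ATP without compound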
STAT3 inh-1 – IL-6 driven STAT3 reporter inhibitors, primary screen, U3A cells, luciferase, luminescence, MLSCN library | IL-6 STAT3-luciferase reporter; host cell line lacks STAT1 | inhibition, % at 5.5 µM | hit rate 0.89% among 190,000 | AID 862, 2007;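 active means inhibition above the mean inhibition across all screened compounds plus 3 SD, cut at about 44% in these data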;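 further: 0% = DMSO only wells and 100% = 100 µM nifuroxazide control wells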
FLuc inh counter – firefly luciferase enzyme inhibitors, primary screen, artefact control for luciferase-based inhibitor screens, biochemical, luminescence, ATPLite | 10 min | inhibition, % at 10 µM | Luciferin 4-monooxygenase (Photinus pyralis), P08659 | hit rate 1.5% among 200,000;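 active means inhibition above about 50% when tested at 10 µM, limit read from the data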
PPC-1+TRAIL kill – compounds killing PPC-1 cancer cells with TRAIL present, primary screen, TRAIL potentiator project, ATPLite luminescence, uHTS | cell killing (% activity), % at 4 µM or 5 µM | hit rate 0.41% among 220,000 | PPC-1 cells + TRAIL, ATPLite viability luminescence;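 active means cell killing above 50% in the first pass at 4 µM, then a duplicate retest at 5 µM averaging 50% or more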;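 further: plate controls were cells with TRAIL plus DMSO for no effect and medium-only wells lacking cells for full effect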
HSP90 inh – HSP90 inhibitors, primary screen, cell lysate, luminescence | Heat shock protein HSP 90 (rabbit reticulocyte lysate; luciferase refolding) | Rabbit reticulocyte lysate, luciferase refolding luminescence, 3 h | inhibition, % at 5.6 µM | hit rate 0.91% among 290,000;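 active means inhibition above the screen-wide mean plus 3 SD, computed separately per campaign, cut at about 16% in these data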;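 further: 0% = DMSO wells and 100% = 60 µM geldanamycin wells; inhibitors lower the luminescence because luciferase stays unfolded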
STAT3 inh-2 – STAT3 reporter inhibitors, retest of hits, confirmation, U3A cells, luciferase, luminescence. shares compounds with STAT3 inh-1. IL-6 STAT3 luciferase reporter; cell line lacks STAT1. inhibition, % at 5.7 µM. hit rate 45% among 1,200. AID 1265, 2008;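 active means inhibition above the hit cutoff computed for the primary STAT3 screen, cut at about 44% in these data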;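 further: 0% = IL-6 plus DMSO and 100% = IL-6 plus nifuroxazide control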
NFkB inh STAT3ct – NF-kB reporter inhibitors in human cells, confirmation, counter-screen for STAT3 inhibitor project, cell-based, HEK293T, luciferase, TNF-alpha stimulus. inhibition, % at 5.7 µM. hit rate 36% among 1,200. AID 1308, 2008. shares compounds with STAT3 inh-1. TNF-alpha induced;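 active means inhibition above the mean of solvent-only control wells plus 3 SD, cutoff set per campaign, cut at about 13% in these data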;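 further: 0% = TNF-alpha with DMSO and 100% = TNF-alpha with MG high control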
STAT1 inh STAT3c – STAT1 reporter inhibitors, IFN-gamma induced, confirmation, counter-screen for STAT3 inhibitor project, cell-based, NIH 3T3, luciferase luminescence; shares compounds with STAT3 inh-1; hit rate 27% among 1,200; AID 1317, 2008; NIH 3T3 STAT1-luciferase reporter; inhibition, % at 5.7 µM;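 active means inhibition above the mean plus 3 SD of solvent-only control wells, limit set per screening run, cut at about 16% in these data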;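 further: 0% = DMSO with IFN-gamma and 100% = nifuroxazide control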
PPC-1 tox – cytotoxicity in PPC-1 cells, confirmation, cytotoxicity control for TRAIL apoptosis potentiator project, cell-based, ATP content luminescence | hit rate 50% among 1,200 | PPC-1 viability, ATPlite luminescence, overnight | shares compounds with PPC-1+TRAIL kill | cytotoxicity, % at 5 µM;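 active means reconfirmed compounds whose average cytotoxicity reaches 50% or more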;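 further: 0% = DMSO-treated cells and 100% = wells holding medium but no cells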
Numbers without * were called inactive; / = not tested or not shown.

SMILES	TRAIL sens C8	FLuc act counter	STAT3 inh-1	FLuc inh counter	PPC-1+TRAIL kill	HSP90 inh	STAT3 inh-2	NFkB inh STAT3ct	STAT1 inh STAT3c	others
Cc1ccc(NC(=O)Cc2cn3ccsc3n2)nc1	-0.4	1.1	3.8	-7.6	-4.3	3.9	/	/	/	PPC-1 tox=-2.0
CCOC(=O)CCN1C(=O)c2ccccc2Sc2ncccc21	7.3	/	/	/	/	0.7	/	/	/
O=C(CNC(=O)c1ccc2c(c1)S(=O)(=O)N=C1CCCCCN12)Nc1ccc(F)c(F)c1	-7.5	/	/	/	/	/	/	/	/
CCCCCN(C(=O)CCC(=O)OC(C)C(=O)Nc1cccc(C#N)c1)c1c(N)n(CCCC)c(=O)[nH]c1=O (stereo unspecified)	-8.9	/	/	/	/	/	/	/	/
CCOc1ccc(/C=N/NC(=O)c2[nH]ncc2Br)c(O)c1	78.9*	0.1	48.4*	91.0*	56.8*	1.9	18.5	-15.3	-76.6	PPC-1 tox=55.5*
O=C(N/N=C/c1ccc2ncccc2c1)c1ccco1	80.4*	0.1	67.4*	92.0*	67.7*	31.1*	32.1	7.7	-41.9	PPC-1 tox=70.4*
COc1ccc2c(=O)c(-c3nc(C)cs3)coc2c1	66.4*	0.2	51.3*	77.6*	44.9	4.8	4.1	-16.7	-103.2	PPC-1 tox=56.8*
CCCCCCCCCn1c2c(c(=N)c3c1CCC3)CCC2	76.9*	1.1	82.2*	-7.0	42.4	-1.8	84.8*	58.5*	30.1*	PPC-1 tox=44.0
COC(=O)[C@]12CCCCC=C1N(Cc1ccco1)C(=O)[C@H](CC(=O)N1CCC(c3ccccc3)CC1)C2	9.8	/	/	/	/	/	/	/	/
Cc1noc(C)c1C(=O)N1CCN(S(=O)(=O)c2cccc(Cl)c2Cl)CC1	3.7	/	/	/	-10.3	-1.9	/	/	/
O=C(Nc1nsc(-c2ccccc2)n1)c1cccs1	51.2*	0.2	45.2*	79.4*	25.1	8.3	0.4	-34.4	-104.9	PPC-1 tox=34.2
Cc1ccc(-c2nc3cc(N)ccc3o2)cc1	69.8*	0.1	59.4*	88.8*	63.4*	8.8	17.0	-15.7	-119.6	PPC-1 tox=60.8*
Cc1ccc(OCc2nnc(SCC(=O)NCc3ccccc3)n2C)cc1	0.9	1.1	8.1	-5.4	11.1	-0.9	/	/	/	PPC-1 tox=10.8
C#CC(=O)N(c1ccc(OC)c(OC)c1)C(C(=O)NC1CCCC1)c1cccs1 (stereo unspecified)	90.3*	1.1	107.8*	-7.6	98.5*	3.7	89.3*	18.5*	31.6*	PPC-1 tox=98.2*
CCOC(=O)c1ccc(Nc2cc(C)nc(C)c2C(=O)OCC)cc1	11.2	1	15.6	-4.0	3.9	0.9	/	/	/	PPC-1 tox=-1.6
Cc1ccc(-c2cc3nc4c(c(=O)n3[nH]2)CCCC4)cc1	60.4*	/	43.9*	/	/	1.0	3.8	-31.0	-148.4
COCCOCCn1c(CCCO)nc2ccccc21	2.0	1.1	0.3	-7.7	9.1	1.8	/	/	/
O=C1NC[C@@H](CCCCN2C[C@H](Cc3ccc(O)cc3)N(Cc3ccccc3)C(=O)C2=O)N(CCc2ccc(O)cc2)C1=O	-3.1	/	/	/	/	/	/	/	/
Cn1cc([N+](=O)[O-])c(C(=O)NCc2ccccc2)n1	-3.6	/	/	/	6.5	2.8	/	/	/
COc1ccc2cc(-c3cc(C(=O)OCC(=O)NC4CCS(=O)(=O)C4)c4ccccc4n3)ccc2c1 (stereo unspecified)	92.5*	0	62.4*	95.2*	95.3*	12.4	41.4	1.2	-16.8
CCCCCCCn1c2c(c(=N)c3c1CCC3)CCCC2	40.2	1	80.6*	-4.7	30.8	3.2	88.1*	36.7*	28.3*	PPC-1 tox=26.0
COc1cc(N/N=C/c2ccc(N(C)C)cc2)ncn1	76.7*	0.1	61.2*	86.4*	69.3*	15.7	8.5	-0.3	-103.2	PPC-1 tox=69.1*
CC(=O)Nc1ccc2oc(-c3cc(F)c(F)cc3Cl)nc2c1	44.1	0.7	46.1*	30.3	-15.1	-0.7	32.4	-24.1	-91.3
CCN(C1CCCCC1)S(=O)(=O)c1ccc(S(=O)(=O)NCCc2ccncc2)cc1	1.3	1	-5.8	-2.1	-10.2	-3.5	/	/	/
COc1ccc(C(=O)Nc2ccc(Cc3ccncc3)cc2)cc1Br	4.1	1	10.5	0.7	3.8	1.1	/	/	/	PPC-1 tox=19.6
SMILES	TRAIL sens C8	FLuc act counter	STAT3 inh-1	FLuc inh counter	PPC-1+TRAIL kill	HSP90 inh	STAT3 inh-2	NFkB inh STAT3ct	STAT1 inh STAT3c	others
O=C(Oc1cccc(Nc2ncnc3ccccc23)c1)c1ccccc1Cl	14.1	1	53.7*	-2.8	15.7	-1.2	48.2*	0.9	-1.4
O=C(/C=C/c1ccc(Cl)cc1)Nc1nccs1	41.4	0.6	43.6*	44.4	20.5	1.2	2.1	-26.3	-163.5
O=C(Nc1ccccc1)c1ccc(CN2CCc3ccccc3C2)cc1	36.9	1	52.3*	-3.1	/	1.1	64.2*	8.4	-2.9
O=C(CN(c1ccccn1)S(=O)(=O)c1ccccc1)N/N=C/c1cccc([N+](=O)[O-])c1	-1.5	1	-7.5	-3.2	15.3	-2.5	/	/	/
COc1ccc(Br)cc1/C=N/Nc1cccc(C(=O)O)c1	-1.5	1	-9.8	-2.9	7.2	3.7	/	/	/
Cc1ccc2cccc(OCC(=O)N3CC(C)CC(C)C3)c2n1 (stereo unspecified)	2.5	1	-6.5	-4.1	17.6	0.5	/	/	/
CN(C)c1ccc(/C=C/C(=O)c2c(O)c3ccccc3oc2=O)cc1	5.7	/	/	/	-8.6	5.5	/	/	/
CN(C)CCNC(=O)Cn1nc(C(F)F)cc1C1CC1	5.6	1	5.8	-1.7	-8.3	2.7	/	/	/	PPC-1 tox=-14.0
S=c1[nH]nc(-c2ccccc2)n1Cc1ccccc1	-7.2	1	8.8	0.4	0.8	-1.5	/	/	/
Cc1ccc(S(=O)(=O)N2CCN(C(=O)c3ccc(COc4ccccc4)o3)CC2)cc1	5.6	/	/	/	/	/	/	/	/
NC(=O)c1ccccc1N/C=C/C(=O)c1ccc(Cl)cc1Cl	90.0*	0	61.6*	95.8*	80.7*	11.7	22.3	-3.6	-85.0	PPC-1 tox=80.9*
CCOC(=O)c1ccc(NC(=O)c2ccc(C)c(S(=O)(=O)N3CCOCC3)c2)cc1	70.3*	1.1	72.2*	-5.9	10.1	-3.5	69.0*	21.7*	13.8
CCOC(=O)c1ccc(NC(=O)c2c(Cl)cc(C)nc2C)cc1	21.2	/	/	/	/	2.8	/	/	/
